ChEMBL document CHEMBL1255424, “Antistaphylococcal activity of ACHN-490 tested alone and in combination with other agents by time-kill assay” (2010)

What was measured:
Type in all cases: functional
Staphylococcus aureus [1] = assay: Antibacterial activity against vancomycin-intermediate Staphylococcus aureus isolate 1006 after 24 hrs by modified broth macrodilution method; conditions: isolate 1006, 24 h
Method in brief: (§1)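 MIC read after 24 h incubation by modified broth macrodilution, validated per CLSI recommendations, against recent clinical MRSA isolates (hospital- and community-acquired, hVISA, VISA, VRSA). Daptomycin tests ran in Mueller-Hinton broth with added calcium.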

Staphylococcus aureus [2] = assay: Antibacterial activity against vancomycin-intermediate Staphylococcus aureus isolate 1016 after 24 hrs by modified broth macrodilution method; conditions: isolate 1016, 24 h; method in brief: as §1
Staphylococcus aureus [3] = assay: Antibacterial activity against vancomycin-intermediate Staphylococcus aureus after 24 hrs by modified broth macrodilution method; method in brief: as §1

Measured: MIC

CC(=O)NC[C@H]1CN(c2ccc(N3CCOCC3)c(F)c2)C(=O)O1 [LINEZOLID]
1 µg/mL: all assays above
